Experimental data from ChEMBL document CHEMBL5678806, “NMS-P937, an orally available, specific small-molecule polo-like kinase 1 inhibitor with antitumor activity in solid and hematologic malignancies” (Mol Cancer Ther, 2012).

How the values were obtained:
[1] = AUC in nu/nu mouse at 10 mg/kg, po by LC-MS analysis; format: ADME, organism-based; details: in vivo
HCC 2998 = test: Antiproliferative activity against human HCC 2998 cells assessed as inhibition of cell growth incubated for 72 hrs by cell-titer glo assay; format: functional, cell-based; details: HCC 2998, 72 h
Procedure, shortened: (§1)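 Cells seeded at 10,000–30,000/cm² (adherent) or 100,000/mL (nonadherent) in medium with 10% fetal calf serum; after 24 h, treated in duplicate with serial dilutions for 72 h. Viable cell number read by CellTiter-Glo luminescence; IC50 from sigmoidal fit; at least two independent experiments.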

[2] = target: MAP kinase-activated protein kinase 5 (Homo sapiens) (UniProt Q8IW41); test: Inhibition of N-terminal His6-tagged recombinant human full-length PRAK expressed in baculovirus infected Sf21 cells assessed as residual activity at 1 uM relative to control
[3] = test system: Platelet-derived growth factor receptor alpha (Homo sapiens), P16234 [D842V]; test: Inhibition of N-terminal His6-tagged recombinant human PDGFRalpha (550 to end residues) D842V mutant expressed in baculovirus infected Sf21 cells assessed as residual activity at 0.1 uM relative to control
RS4-11 = test: Antiproliferative activity against human RS4-11 cells assessed as inhibition of cell growth incubated for 72 hrs by cell-titer glo assay; format: functional, cell-based; details: RS4-11, 72 h
Procedure, shortened: (§2)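 Cells from ATCC or ECACC, kept in supplier-recommended medium with 1% penicillin-streptomycin at 37°C, 5% CO₂. Seeded at 10,000–30,000/cm² (adherent) or 100,000/mL (nonadherent) in medium with 10% fetal calf serum. Dosed after 24 h in duplicate with serial dilutions. Viable cells read by CellTiter-Glo 72 h later. IC50 from sigmoidal fit. At least two independent experiments.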

[4] = target: Protein-tyrosine kinase 6 (Homo sapiens, UniProt Q13882); test: Inhibition of BRK (unknown origin) in presence of [gamma-33P]ATP
[5] = Antitumor activity against human Acute myeloid leukemic cell xenografted in nu/nu mouse assessed as increase in median survival time at 120 mg/kg, po administered for 2 days and measured after 5 days (reference value: 36 days); format: functional, Leukemia cell; details: time 2 day
SK-MEL-5 = test: Antiproliferative activity against human SK-MEL-5 cells assessed as inhibition of cell growth incubated for 72 hrs by cell-titer glo assay; format: functional, cell-based; details: SK-MEL-5, 72 h
[6] = Plasma concentration in nu/nu mouse xenografted with human HL-60 cells at 60 mg/kg, po administered for 10 days relative to control; format: ADME, organism-based; details: time 10 day
[7] = target: Mitogen-activated protein kinase 13 (Homo sapiens) (UniProt O15264); test: Inhibition of recombinant GST-tagged fusion protein fused to full length human SAPK4 expressed in E. coli assessed as residual activity at 0.1 uM relative to control
Granta-519 = test: Antiproliferative activity against human Granta-519 cells assessed as inhibition of cell growth incubated for 72 hrs by cell-titer glo assay; format: functional, cell-based; details: Granta-519, 72 h; procedure, shortened: as §1
SW1417 = test: Antiproliferative activity against human SW1417 cells assessed as inhibition of cell growth incubated for 72 hrs by cell-titer glo assay; format: functional, cell-based; details: SW1417, 72 h
T98G = test: Antiproliferative activity against human T98G cells assessed as inhibition of cell growth incubated for 72 hrs by cell-titer glo assay; format: functional, cell-based
SU-DHL-1 = test: Antiproliferative activity against human SU-DHL-1 cells assessed as inhibition of cell growth incubated for 72 hrs by cell-titer glo assay; format: functional, cell-based; details: SU-DHL-1, 72 h
[8] = Antiproliferative activity against human GM13705 cells assessed as inhibition of cell growth incubated for 72 hrs by cell-titer glo assay; format: functional, cell-based; details: GM13705, 72 h; procedure, shortened: as §1
EVSA-T = test: Antiproliferative activity against human EVSA-T cells assessed as inhibition of cell growth incubated for 72 hrs by cell-titer glo assay; format: functional, cell-based
Procedure, shortened: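 Cells seeded 10,000–30,000/cm² (adherent) or 100,000/mL (suspension) in medium with 10% fetal calf serum; after 24 h treated in duplicate with serial dilutions for 72 h. Viable cells read by CellTiter-Glo luminescence; IC50 from sigmoidal fit; at least two independent experiments.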

HCC1954 = test: Antiproliferative activity against human HCC1954 cells assessed as inhibition of cell growth incubated for 72 hrs by cell-titer glo assay; format: functional, cell-based; details: HCC1954, 72 h; procedure, shortened: as §1
[9] = Clearance in Sprague-Dawley rat at 10 mg/kg, iv by LC-MS analysis; format: ADME, organism-based; details: in vivo
KMS-11 = test: Antiproliferative activity against human KMS-11 cells assessed as inhibition of cell growth incubated for 72 hrs by cell-titer glo assay; format: functional, cell-based; details: KMS-11, 72 h; procedure, shortened: as §1
NCI-H358 = test: Antiproliferative activity against human NCI-H358 cells assessed as inhibition of cell growth incubated for 72 hrs by cell-titer glo assay; format: functional, cell-based; details: NCI-H358, 72 h; procedure, shortened: as §2
SUD4 = test: Antiproliferative activity against human SU-DHL-4 cells assessed as inhibition of cell growth incubated for 72 hrs by cell-titer glo assay; format: functional, cell-based; details: SU-DHL-4, 72 h
[10] = target: Ribosomal protein S6 kinase beta-1 (Homo sapiens) (UniProt P23443); test: Inhibition of N-terminal His6-tagged recombinant p70S6K (1 to 421 residues) (unknown origin) expressed in baculovirus infected Sf21 cells assessed as residual activity at 1 uM relative to control
[11] = Volume of distribution at steady state in Sprague-Dawley rat at 10 mg/kg, iv by LC-MS analysis; format: ADME, organism-based; details: in vivo, read-out: Vdss
[12] = Half-life in male cynomolgus monkey at 5 mg/kg, po by LC-MS analysis; format: ADME, organism-based, Macaca fascicularis; details: in vivo
A2780 = test: Induction of cell cycle arrest in human A2780 cells assessed as accumulation of cells in G2/M phase by measuring Histone H3 phosphorylation on Ser10 incubated for 24 hrs by Western blotting analysis; format: functional, cell-based; details: dose 0.02-0.2 µmol/L
Procedure, shortened: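 A2780 ovarian carcinoma cells treated 24 h with a range of concentrations, with DMSO and nocodazole controls. 20 µg protein extract separated by SDS-PAGE and immunoblotted with chemiluminescent detection. Probed for total and phospho-Thr210 PLK1, phospho-Ser10 histone H3, phospho-Thr199 NPM and phospho-Tyr15 CDK1. Total NPM, tubulin and total CDK1 served as loading controls.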

U2OS = test: Antiproliferative activity against human U2OS cells assessed as inhibition of cell growth incubated for 72 hrs by cell-titer glo assay; format: functional, cell-based
[13] = target: Serine/threonine-protein kinase MARK2 (Homo sapiens) (UniProt Q7KZI7); test: Inhibition of N-terminal His6-tagged recombinant full-length human PAR-1Balpha expressed in baculovirus infected Sf21 cells assessed as residual activity at 1 uM relative to control
[14] = target: Ribosomal protein S6 kinase alpha-4 (Homo sapiens) (UniProt O75676); test: Inhibition of N-terminal His6-tagged recombinant human MSK2 (2 to end residues) expressed in baculovirus infected Sf21 cells assessed as residual activity at 1 uM relative to control
[15] = Half-life in Beagle dog at 5 mg/kg, iv by LC-MS analysis; format: ADME, organism-based, Canis lupus familiaris; details: in vivo
[16] = target: Non-receptor tyrosine-protein kinase TYK2 (Homo sapiens, UniProt P29597); test: Inhibition of TYK2 (unknown origin) in presence of [gamma-33P]ATP
Sequence of Non-receptor tyrosine-protein kinase TYK2 (P29597 whole entry): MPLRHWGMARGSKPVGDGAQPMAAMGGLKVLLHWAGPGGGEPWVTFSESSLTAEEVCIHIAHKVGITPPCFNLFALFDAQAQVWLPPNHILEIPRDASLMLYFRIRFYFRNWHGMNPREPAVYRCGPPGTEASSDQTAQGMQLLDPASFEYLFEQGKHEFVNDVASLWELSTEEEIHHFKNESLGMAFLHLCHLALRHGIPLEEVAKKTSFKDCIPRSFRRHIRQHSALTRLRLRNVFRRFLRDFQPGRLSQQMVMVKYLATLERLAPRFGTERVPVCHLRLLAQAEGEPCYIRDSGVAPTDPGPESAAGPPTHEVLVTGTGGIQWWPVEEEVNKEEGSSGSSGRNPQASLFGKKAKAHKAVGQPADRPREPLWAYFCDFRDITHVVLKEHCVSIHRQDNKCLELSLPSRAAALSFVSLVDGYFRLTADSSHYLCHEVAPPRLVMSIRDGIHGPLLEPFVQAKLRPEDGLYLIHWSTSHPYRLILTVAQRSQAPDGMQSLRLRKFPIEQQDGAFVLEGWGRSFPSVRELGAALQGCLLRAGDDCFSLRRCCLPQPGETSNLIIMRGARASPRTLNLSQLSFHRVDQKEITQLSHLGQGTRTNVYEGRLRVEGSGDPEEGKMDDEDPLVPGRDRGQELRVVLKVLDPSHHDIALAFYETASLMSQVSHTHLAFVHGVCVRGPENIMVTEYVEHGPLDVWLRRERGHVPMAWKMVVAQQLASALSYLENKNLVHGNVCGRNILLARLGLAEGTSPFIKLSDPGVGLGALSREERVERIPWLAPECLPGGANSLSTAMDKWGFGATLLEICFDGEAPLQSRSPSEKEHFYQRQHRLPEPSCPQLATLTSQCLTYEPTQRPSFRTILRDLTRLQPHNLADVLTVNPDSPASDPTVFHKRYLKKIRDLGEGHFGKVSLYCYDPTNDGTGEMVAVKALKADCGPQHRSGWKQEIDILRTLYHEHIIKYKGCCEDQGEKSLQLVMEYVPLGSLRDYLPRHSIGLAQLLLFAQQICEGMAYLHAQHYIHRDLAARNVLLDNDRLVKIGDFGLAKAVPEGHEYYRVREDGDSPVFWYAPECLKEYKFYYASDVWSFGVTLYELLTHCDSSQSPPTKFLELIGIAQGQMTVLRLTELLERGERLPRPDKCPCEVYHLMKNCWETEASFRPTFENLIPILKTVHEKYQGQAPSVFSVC

Sequence of Ribosomal protein S6 kinase alpha-4 (Homo sapiens) (O75676 whole entry, looked up): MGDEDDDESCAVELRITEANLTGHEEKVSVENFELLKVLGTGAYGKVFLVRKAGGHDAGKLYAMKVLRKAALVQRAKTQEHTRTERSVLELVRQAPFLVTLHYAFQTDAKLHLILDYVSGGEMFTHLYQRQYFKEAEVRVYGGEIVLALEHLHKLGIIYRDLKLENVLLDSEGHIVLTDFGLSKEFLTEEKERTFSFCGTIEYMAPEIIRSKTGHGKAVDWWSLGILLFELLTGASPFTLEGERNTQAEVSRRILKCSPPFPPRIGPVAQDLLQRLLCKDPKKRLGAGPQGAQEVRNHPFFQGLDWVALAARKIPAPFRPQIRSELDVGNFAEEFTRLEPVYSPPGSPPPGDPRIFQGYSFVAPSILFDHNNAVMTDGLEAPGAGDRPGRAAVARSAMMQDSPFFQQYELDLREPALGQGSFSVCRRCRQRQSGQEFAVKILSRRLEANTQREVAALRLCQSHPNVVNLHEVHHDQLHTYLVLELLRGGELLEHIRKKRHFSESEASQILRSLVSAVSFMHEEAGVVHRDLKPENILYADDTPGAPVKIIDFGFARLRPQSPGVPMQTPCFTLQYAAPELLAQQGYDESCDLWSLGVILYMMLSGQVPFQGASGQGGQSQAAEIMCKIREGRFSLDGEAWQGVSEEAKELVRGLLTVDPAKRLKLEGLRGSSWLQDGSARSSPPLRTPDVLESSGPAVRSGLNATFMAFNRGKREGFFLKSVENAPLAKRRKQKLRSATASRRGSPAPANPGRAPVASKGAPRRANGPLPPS
Sequence of Serine/threonine-protein kinase MARK2 (Homo sapiens) (Q7KZI7 whole entry): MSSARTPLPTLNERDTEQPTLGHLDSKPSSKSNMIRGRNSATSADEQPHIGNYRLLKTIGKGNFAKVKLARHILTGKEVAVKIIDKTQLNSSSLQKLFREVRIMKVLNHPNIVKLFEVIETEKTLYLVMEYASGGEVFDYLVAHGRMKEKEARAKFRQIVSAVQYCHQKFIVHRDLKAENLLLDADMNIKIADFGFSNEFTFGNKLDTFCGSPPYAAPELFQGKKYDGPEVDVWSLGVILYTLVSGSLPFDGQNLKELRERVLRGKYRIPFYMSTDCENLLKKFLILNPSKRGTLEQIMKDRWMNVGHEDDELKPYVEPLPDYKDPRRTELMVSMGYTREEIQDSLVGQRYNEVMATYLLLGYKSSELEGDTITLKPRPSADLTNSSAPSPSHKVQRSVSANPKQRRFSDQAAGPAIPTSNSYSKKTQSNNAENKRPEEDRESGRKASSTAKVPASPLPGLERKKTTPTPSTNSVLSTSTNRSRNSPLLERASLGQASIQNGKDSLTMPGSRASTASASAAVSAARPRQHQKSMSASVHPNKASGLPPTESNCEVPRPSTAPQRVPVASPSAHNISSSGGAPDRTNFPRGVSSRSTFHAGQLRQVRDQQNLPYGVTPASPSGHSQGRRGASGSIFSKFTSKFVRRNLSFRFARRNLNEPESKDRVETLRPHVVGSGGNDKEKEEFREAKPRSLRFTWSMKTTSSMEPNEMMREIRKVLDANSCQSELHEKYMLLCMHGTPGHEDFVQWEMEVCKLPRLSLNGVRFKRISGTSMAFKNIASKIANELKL
Sequence of Ribosomal protein S6 kinase beta-1 (Homo sapiens) (P23443 whole entry, looked up, the tested form may be a part): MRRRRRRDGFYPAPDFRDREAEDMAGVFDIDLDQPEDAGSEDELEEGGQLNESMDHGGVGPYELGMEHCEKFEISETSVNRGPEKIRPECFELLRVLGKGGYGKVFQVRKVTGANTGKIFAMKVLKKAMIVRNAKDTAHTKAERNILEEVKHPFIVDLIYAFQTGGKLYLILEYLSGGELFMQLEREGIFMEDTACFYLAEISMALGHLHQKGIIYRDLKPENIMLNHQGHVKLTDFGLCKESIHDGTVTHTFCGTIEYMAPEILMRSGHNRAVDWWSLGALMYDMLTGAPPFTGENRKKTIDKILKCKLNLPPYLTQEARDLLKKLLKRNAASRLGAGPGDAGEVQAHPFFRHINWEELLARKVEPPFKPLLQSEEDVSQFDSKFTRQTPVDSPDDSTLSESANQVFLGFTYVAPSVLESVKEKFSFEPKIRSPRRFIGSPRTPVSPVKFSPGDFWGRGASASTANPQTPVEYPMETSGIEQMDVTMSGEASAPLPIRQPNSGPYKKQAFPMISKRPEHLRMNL
Sequence of Mitogen-activated protein kinase 13 (Homo sapiens) (O15264 whole entry, the tested form may be a part): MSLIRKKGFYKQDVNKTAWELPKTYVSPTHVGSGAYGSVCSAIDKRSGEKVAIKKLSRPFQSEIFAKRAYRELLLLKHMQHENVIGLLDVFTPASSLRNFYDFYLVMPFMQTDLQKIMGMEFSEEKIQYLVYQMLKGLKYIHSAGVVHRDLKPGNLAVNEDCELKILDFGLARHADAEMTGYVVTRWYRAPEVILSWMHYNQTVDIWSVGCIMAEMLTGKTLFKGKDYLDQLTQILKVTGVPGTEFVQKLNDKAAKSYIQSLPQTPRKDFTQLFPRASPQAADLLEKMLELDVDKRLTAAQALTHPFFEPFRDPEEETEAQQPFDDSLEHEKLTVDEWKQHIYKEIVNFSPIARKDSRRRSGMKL
Sequence of Protein-tyrosine kinase 6 (Q13882 whole entry): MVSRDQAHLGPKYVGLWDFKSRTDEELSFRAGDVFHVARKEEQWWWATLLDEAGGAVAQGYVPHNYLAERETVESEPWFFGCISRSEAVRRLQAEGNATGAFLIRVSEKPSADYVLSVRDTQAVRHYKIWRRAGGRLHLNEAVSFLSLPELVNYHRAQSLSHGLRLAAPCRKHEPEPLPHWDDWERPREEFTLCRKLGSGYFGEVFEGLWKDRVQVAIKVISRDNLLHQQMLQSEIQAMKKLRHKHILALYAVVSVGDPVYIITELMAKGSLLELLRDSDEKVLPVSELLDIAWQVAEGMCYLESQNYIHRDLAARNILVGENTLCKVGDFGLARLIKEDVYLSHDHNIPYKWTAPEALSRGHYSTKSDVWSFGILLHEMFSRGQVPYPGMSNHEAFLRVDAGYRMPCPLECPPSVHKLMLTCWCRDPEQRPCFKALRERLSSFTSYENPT
Sequence of MAP kinase-activated protein kinase 5 (Homo sapiens) (Q8IW41 whole entry): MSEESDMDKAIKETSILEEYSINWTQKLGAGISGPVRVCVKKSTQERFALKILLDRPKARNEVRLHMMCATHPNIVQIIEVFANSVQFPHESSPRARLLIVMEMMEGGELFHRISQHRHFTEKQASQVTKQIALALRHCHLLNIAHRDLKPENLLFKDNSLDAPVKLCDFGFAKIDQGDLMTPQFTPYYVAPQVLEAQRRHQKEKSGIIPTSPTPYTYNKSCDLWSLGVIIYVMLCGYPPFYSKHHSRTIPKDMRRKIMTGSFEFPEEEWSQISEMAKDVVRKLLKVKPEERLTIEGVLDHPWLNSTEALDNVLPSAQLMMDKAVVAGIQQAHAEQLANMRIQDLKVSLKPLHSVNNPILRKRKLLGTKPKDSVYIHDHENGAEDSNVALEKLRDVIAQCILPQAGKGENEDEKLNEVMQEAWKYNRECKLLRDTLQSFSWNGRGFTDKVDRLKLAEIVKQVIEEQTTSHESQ

Compound CN1CCN(c2ccc(OC(F)(F)F)c(Nc3ncc4c(n3)-c3c(c(C(N)=O)nn3CCO)CC4)c2)CC1 [ONVANSERTIB] has an AUC [1] of 2 µM·h, an IC50 (HCC 2998) of 0.132 µM and an Activity [2] of 77%. For the same compound, the Activity [3] was 122%, the IC50 (RS4-11) was 0.043 µM and the IC50 [4] was > 10 µM. It also gave a Time [5] of 50 days, an IC50 (SK-MEL-5) of 0.513 µM and a concentration at 240 h [6] of 433 nM. For the same compound, the Activity [7] was 113%, the IC50 (Granta-519) was 0.029 µM and the IC50 (SW1417) was 0.606 µM. It also gave an IC50 (T98G) of 0.228 µM, an IC50 (SU-DHL-1) of 0.096 µM and an IC50 [8] of 0.162 µM. It also gave an IC50 (EVSA-T) of 0.041 µM, an IC50 (HCC1954) of 0.015 µM and a clearance [9] of 20.6 mL/min/kg. It also gave an IC50 (KMS-11) of 0.046 µM, an IC50 (NCI-H358) of 0.175 µM and an IC50 (SUD4) of 0.056 µM. It also gave an Activity [10] of 76%, a Vd [11] of 2.8 L/kg and a half-life [12] of 4.2 h. The Activity (A2780) was “Dose-Dependent Effect”, the IC50 (U2OS) was 0.285 µM and the Activity [13] was 87%. For the same compound, the Activity [14] was 85%, the half-life [15] was 3.9 h and the IC50 [16] was > 10 µM.
